Test system: HEK-293T
Test: Multiplex assay against HEK293T;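 on Population Tubulin-Different-Phenotype (%): share of the cells with healthy nuclei that show this phenotype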
Assay type: toxicity, cell-based
Settings: human
How it was run: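 Compound was added to live cells that had been stained at seeding with Hoechst33342, BioTracker Green Microtubule Cytoskeleton Dye, MitoTracker Red and Annexin V Alexa Fluor 680, and imaging followed on a CQ1 microscope at 37°C and 5% CO2. CellPathfinder machine-learning gating divided cells into Hoechst high-intensity objects or normal cells, normal cells into healthy, pyknosed or fragmented nuclei, and pyknosed cells into mitotic or apoptotic. Tubulin, mitochondrial-mass and membrane-permeability phenotypes are per cents of healthy-nucleus cells.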

[1] = 12 h, 1 µM, compound concentration 1 uM, replicate 1
[2] = 12 h, 1 µM, compound concentration 1 uM, replicate 2
[3] = 12 h, 10 µM, compound concentration 10 uM, replicate 1
[4] = 12 h, 10 µM, compound concentration 10 uM, replicate 2
[5] = 24 h, 1 µM, compound concentration 1 uM, replicate 1
[6] = 24 h, 1 µM, compound concentration 1 uM, replicate 2
[7] = 24 h, 10 µM, compound concentration 10 uM, replicate 1
[8] = 24 h, 10 µM, compound concentration 10 uM, replicate 2
[9] = 48 h, 1 µM, compound concentration 1 uM, replicate 1
[10] = 48 h, 1 µM, compound concentration 1 uM, replicate 2
[11] = 48 h, 10 µM, compound concentration 10 uM, replicate 1
[12] = 48 h, 10 µM, compound concentration 10 uM, replicate 2

In the case of `CCc1ccc(OCc2ccccc2C(=O)Nc2ccc3nc(C)cc(N)c3c2)cc1.Cl`, the “Population Apoptotic (%)” value [1] is reported as 84%, the “Population Fragmented Nuclei (%)” value [1] is reported as 28% and the “Population Healthy Nuclei (%)” value [1] is reported as 7%. For the same compound, the “Population Hoechst High Intensity Objects (%)” value [1] was 18%, the “Population Membrane Permeable-Phenotype (%)” value [1] was 33% and the “Population Mitochondria Different-Phenotype (%)” value [1] was 100%. For the same compound, the “Population Mitotic Cells (%)” value [1] was 15%, the “Population Normal (%)” value [1] was 81% and the “Population Pyknosed Nuclei (%)” value [1] was 64%. For the same compound, the “Population Tubulin-Different-Phenotype (%)” value [1] was 66%, the “Total Cell Count” value [1] was 156 and the “Population Apoptotic (%)” value [2] was 73%. The “Population Fragmented Nuclei (%)” value [2] was 8%, the “Population Healthy Nuclei (%)” value [2] was 12% and the “Population Hoechst High Intensity Objects (%)” value [2] was 14%. The “Population Membrane Permeable-Phenotype (%)” value [2] was 0%, the “Population Mitochondria Different-Phenotype (%)” value [2] was 93% and the “Population Mitotic Cells (%)” value [2] was 26%. The “Population Normal (%)” value [2] was 85%, the “Population Pyknosed Nuclei (%)” value [2] was 79% and the “Population Tubulin-Different-Phenotype (%)” value [2] was 73%. The “Total Cell Count” value [2] was 146, the “Population Apoptotic (%)” value [3] was 50% and the “Population Fragmented Nuclei (%)” value [3] was 19%. The “Population Healthy Nuclei (%)” value [3] was 0%, the “Population Hoechst High Intensity Objects (%)” value [3] was 24% and the “Population Membrane Permeable-Phenotype (%)” value [3] was 0%. For the same compound, the “Population Mitochondria Different-Phenotype (%)” value [3] was 0%, the “Population Mitotic Cells (%)” value [3] was 50% and the “Population Normal (%)” value [3] was 75%. For the same compound, the “Population Pyknosed Nuclei (%)” value [3] was 80%, the “Population Tubulin-Different-Phenotype (%)” value [3] was 0% and the “Total Cell Count” value [3] was 144. The “Population Apoptotic (%)” value [4] was 62%, the “Population Fragmented Nuclei (%)” value [4] was 18% and the “Population Healthy Nuclei (%)” value [4] was 30%. For the same compound, the “Population Hoechst High Intensity Objects (%)” value [4] was 35%, the “Population Membrane Permeable-Phenotype (%)” value [4] was 11% and the “Population Mitochondria Different-Phenotype (%)” value [4] was 8%. The “Population Mitotic Cells (%)” value [4] was 37%, the “Population Normal (%)” value [4] was 64% and the “Population Pyknosed Nuclei (%)” value [4] was 51%. The “Population Tubulin-Different-Phenotype (%)” value [4] was 41%, the “Total Cell Count” value [4] was 175 and the “Population Apoptotic (%)” value [5] was 85%. For the same compound, the “Population Fragmented Nuclei (%)” value [5] was 18%, the “Population Hoechst High Intensity Objects (%)” value [5] was 19% and the “Population Mitochondria Different-Phenotype (%)” value [5] was 90%. For the same compound, the “Population Mitotic Cells (%)” value [5] was 14%, the “Population Normal (%)” value [5] was 80% and the “Population Pyknosed Nuclei (%)” value [5] was 72%. The “Population Tubulin-Different-Phenotype (%)” value [5] was 81%, the “Total Cell Count” value [5] was 152 and the “Population Apoptotic (%)” value [6] was 80%. The “Population Fragmented Nuclei (%)” value [6] was 10%, the “Population Healthy Nuclei (%)” value [6] was 9% and the “Population Hoechst High Intensity Objects (%)” value [6] was 15%. The “Population Membrane Permeable-Phenotype (%)” value [6] was 0%, the “Population Mitochondria Different-Phenotype (%)” value [6] was 100% and the “Population Mitotic Cells (%)” value [6] was 20%. For the same compound, the “Population Normal (%)” value [6] was 84%, the “Population Pyknosed Nuclei (%)” value [6] was 79% and the “Population Tubulin-Different-Phenotype (%)” value [6] was 100%. The “Total Cell Count” value [6] was 141, the “Population Apoptotic (%)” value [7] was 44% and the “Population Fragmented Nuclei (%)” value [7] was 20%. For the same compound, the “Population Healthy Nuclei (%)” value [7] was 0%, the “Population Hoechst High Intensity Objects (%)” value [7] was 22% and the “Population Membrane Permeable-Phenotype (%)” value [7] was 0%. For the same compound, the “Population Mitochondria Different-Phenotype (%)” value [7] was 100%, the “Population Mitotic Cells (%)” value [7] was 55% and the “Population Normal (%)” value [7] was 77%. For the same compound, the “Population Pyknosed Nuclei (%)” value [7] was 79%, the “Total Cell Count” value [7] was 135 and the “Population Apoptotic (%)” value [8] was 42%. For the same compound, the “Population Fragmented Nuclei (%)” value [8] was 28%, the “Population Healthy Nuclei (%)” value [8] was 21% and the “Population Hoechst High Intensity Objects (%)” value [8] was 26%. For the same compound, the “Population Membrane Permeable-Phenotype (%)” value [8] was 18%, the “Population Mitochondria Different-Phenotype (%)” value [8] was 18% and the “Population Mitotic Cells (%)” value [8] was 57%. The “Population Normal (%)” value [8] was 73%, the “Population Pyknosed Nuclei (%)” value [8] was 50% and the “Population Tubulin-Different-Phenotype (%)” value [8] was 100%. For the same compound, the “Total Cell Count” value [8] was 103, the “Population Apoptotic (%)” value [9] was 85% and the “Population Fragmented Nuclei (%)” value [9] was 26%. For the same compound, the “Population Healthy Nuclei (%)” value [9] was 2%, the “Population Hoechst High Intensity Objects (%)” value [9] was 22% and the “Population Mitochondria Different-Phenotype (%)” value [9] was 66%. The “Population Mitotic Cells (%)” value [9] was 14%, the “Population Normal (%)” value [9] was 77% and the “Population Pyknosed Nuclei (%)” value [9] was 70%. The “Population Tubulin-Different-Phenotype (%)” value [9] was 66%, the “Total Cell Count” value [9] was 155 and the “Population Apoptotic (%)” value [10] was 92%. The “Population Fragmented Nuclei (%)” value [10] was 14%, the “Population Healthy Nuclei (%)” value [10] was 11% and the “Population Hoechst High Intensity Objects (%)” value [10] was 11%. The “Population Membrane Permeable-Phenotype (%)” value [10] was 0%, the “Population Mitochondria Different-Phenotype (%)” value [10] was 84% and the “Population Mitotic Cells (%)” value [10] was 7%. For the same compound, the “Population Normal (%)” value [10] was 88%, the “Population Pyknosed Nuclei (%)” value [10] was 73% and the “Population Tubulin-Different-Phenotype (%)” value [10] was 84%. For the same compound, the “Total Cell Count” value [10] was 124, the “Population Apoptotic (%)” value [11] was 49% and the “Population Fragmented Nuclei (%)” value [11] was 20%. For the same compound, the “Population Healthy Nuclei (%)” value [11] was 0%, the “Population Hoechst High Intensity Objects (%)” value [11] was 22% and the “Population Membrane Permeable-Phenotype (%)” value [11] was 0%. For the same compound, the “Population Mitochondria Different-Phenotype (%)” value [11] was 0%, the “Population Mitotic Cells (%)” value [11] was 50% and the “Population Normal (%)” value [11] was 77%. The “Population Pyknosed Nuclei (%)” value [11] was 79%, the “Population Tubulin-Different-Phenotype (%)” value [11] was 0% and the “Total Cell Count” value [11] was 132. The “Population Apoptotic (%)” value [12] was 33%, the “Population Fragmented Nuclei (%)” value [12] was 31% and the “Population Healthy Nuclei (%)” value [12] was 50%. The “Population Hoechst High Intensity Objects (%)” value [12] was 40%, the “Population Membrane Permeable-Phenotype (%)” value [12] was 13% and the “Population Mitochondria Different-Phenotype (%)” value [12] was 28%. For the same compound, the “Population Mitotic Cells (%)” value [12] was 66%, the “Population Normal (%)” value [12] was 59% and the “Population Pyknosed Nuclei (%)” value [12] was 17%. For the same compound, the “Population Tubulin-Different-Phenotype (%)” value [12] was 64% and the “Total Cell Count” value [12] was 176.

Reference: ChEMBL document CHEMBL4689842, “EUbOPEN Chemogenomics Library wave 1” (2021)
